KCNQ1 block: blocks the human KCNQ1 potassium channel; P51787; CHO-K1 KCNQ1, FluxOR thallium flux fluorescence; hits give high values; B-score at 10 µM; hit rate 1.3% among 310,000;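 active = compounds whose thallium flux B-score, printed positive for inhibition, exceeds three library SD while starting fluorescence stays within three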;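 also: channel opened by potassium depolarization with thallium stimulus after 20 min compound exposure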
Kir21 block: blocks the mouse Kir2.1 inward-rectifier potassium channel. hit rate 0.85% among 310,000. P35561. B-score at 10 µM. HEK293-Kir2.1, FluxOR thallium flux fluorescence; hits give low values;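 active = fluorescence ratio B-score at or below minus 3 SD of library scores, with starting-brightness B-score within 2 SD, cut at about -4.2 in these data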;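 also: channel flux triggered by added potassium and thallium sulfate stimulus; B-score of peak minus minimum fluorescence over baseline after thallium stimulus; more negative B-score means stronger Kir2.1 block with less thallium influx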
hERG protect: hERG (human) protection from proarrhythmic block; Q12809; CHO-hERG, FluxOR thallium flux, dofetilide IC70 present; activation (rescue from dofetilide block), less the hit threshold, % at 10 µM; hit rate 0.51% among 310,000;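 active = activation above the mean of controls blocked by dofetilide plus 5 SD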;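 also: thallium influx through hERG after potassium depolarization seen as dye fluorescence rise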
KCNQ1 pot: human KCNQ1 channel potentiation or activation | P51787 | CHO-K1 KCNQ1, thallium flux FluxOR fluorescence; hits give high values | B-score at 10 µM | hit rate 0.35% among 310,000;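 active = fluorescence ratio B-score, a plate-corrected score, at least three library SD, with initial intensity B-score within 5 SD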
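Schedule – 37 °C overnight plating, 90-min dark dye load, 20-min compound pretreatment · System – stable KCNQ1 CHO-K1 line · Probe or stimulus – thallium- and potassium-containing depolarizing buffer · Measured by – kinetic FluxOR fluorescence, 10 s baseline plus 110 s post-stimulus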
KCNK9 block: human KCNK9 channel inhibition; HEK293 KCNK9, FluxOR thallium flux fluorescence; hits give low values; Q9NPC2; hit rate 1.2% among 310,000; B-score at 10 µM;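 active = ratio B-score over 3 SD below the library mean, with starting fluorescence within 5 SD of its mean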;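 also: negative B-score means less thallium flux so channel inhibition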
KCNK3 inh: human KCNK3 channel inhibition, primary screen; B-score at 10 µM; AID 602410; hit rate 0.84% among 340,000; CHO-KCNK3 thallium flux, FluxOR fluorescence; hits give low values; O14649;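 active = B-score under library mean minus 4 SD, starting fluorescence ratio at most library mean plus 5 SD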;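 also: more negative B-score means stronger inhibition of thallium flux through KCNK3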
KCNQ1 block val: confirmation of human KCNQ1 potassium channel inhibitors. KCNQ1 cell line, FluxOR thallium flux fluorescence. AID 588353. inhibition, % at 10 µM. shares compounds with KCNQ1 block. hit rate 93% among 1,600;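 active = primary screen active, with duplicate mean exceeding buffer control mean plus 3 SD of buffer wells, cut at about 28% in these data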;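 also: 0% = buffer control ratio and 100% = XE991 inhibitor control ratio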
CHO Tl flux: KCNQ1 inhibitor counter-screen hit in parental CHO cells | parental CHO-K1, FluxOR thallium flux fluorescence ratio; hits give low values; zero means no signal rise above baseline | hit rate 21% among 1,600 | fluorescence ratio (Tl flux) at 10 µM | shares compounds with KCNQ1 block;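 active = mean of duplicate thallium-flux fluorescence ratios in parental host cells more than 5 SD below the buffer control mean, cut at about 0.38 in these data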;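 also: ratio is peak minus minimum fluorescence divided by baseline fluorescence; actives read low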
KCNQ1 ephys val: human KCNQ1 inhibition validated by electrophysiology; shares compounds with KCNQ1 block; calls only at 10 µM; hit rate 20% among 490; KCNQ1-CHO cells, automated patch clamp current; AID 624120;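 active = KCNQ1 current drop exceeding 3 SD of negative control wells, seen in both duplicate runs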;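 also: steady state current during a 2 s step from -80 to +40 mV; negative values mean current inhibition and positive values mean potentiation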
KCNQ2 spec: selectivity of KCNQ1 inhibitors: inhibition of rat KCNQ2 channel; shares compounds with KCNQ1 block; KCNQ2 cells, FluxOR thallium flux fluorescence; inhibition, % at 10 µM; hit rate 71% among 1,600; AID 651746;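 active = mean percent inhibition of the KCNQ2 thallium signal more than 5 SD above the buffer-only control wells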;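 also: KCNQ2 expressed in CHO cells; 0% = buffer control wells and 100% = XE-991 inhibitor control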
Target sequence (O88943 whole entry, looked up): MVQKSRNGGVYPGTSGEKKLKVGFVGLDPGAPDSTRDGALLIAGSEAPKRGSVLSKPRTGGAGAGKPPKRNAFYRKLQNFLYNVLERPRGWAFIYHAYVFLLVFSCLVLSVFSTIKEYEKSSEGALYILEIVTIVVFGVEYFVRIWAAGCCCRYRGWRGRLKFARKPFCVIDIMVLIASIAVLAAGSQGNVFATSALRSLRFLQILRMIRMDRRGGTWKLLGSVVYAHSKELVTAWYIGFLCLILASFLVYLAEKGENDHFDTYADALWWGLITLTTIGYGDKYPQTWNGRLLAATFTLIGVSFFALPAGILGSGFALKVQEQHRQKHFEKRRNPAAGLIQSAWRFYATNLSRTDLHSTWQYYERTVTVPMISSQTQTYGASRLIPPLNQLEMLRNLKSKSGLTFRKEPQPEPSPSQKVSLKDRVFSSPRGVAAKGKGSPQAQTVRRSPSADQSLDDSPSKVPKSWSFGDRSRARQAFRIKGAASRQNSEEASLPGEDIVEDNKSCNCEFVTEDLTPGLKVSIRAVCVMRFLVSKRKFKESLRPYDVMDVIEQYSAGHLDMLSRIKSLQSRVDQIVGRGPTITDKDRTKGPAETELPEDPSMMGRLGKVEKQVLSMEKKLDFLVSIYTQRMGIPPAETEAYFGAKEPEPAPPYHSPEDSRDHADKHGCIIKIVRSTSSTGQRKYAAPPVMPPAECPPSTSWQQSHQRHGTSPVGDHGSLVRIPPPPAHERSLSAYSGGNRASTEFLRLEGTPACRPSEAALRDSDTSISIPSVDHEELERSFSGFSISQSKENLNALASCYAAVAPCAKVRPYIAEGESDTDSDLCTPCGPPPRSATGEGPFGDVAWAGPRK
KCNQ1 KCNE1 spec: human KCNQ1/KCNE1 inhibition in KCNQ1 specificity screen; shares compounds with KCNQ1 block; KCNQ1/KCNE1 cells, FluxOR thallium flux fluorescence; inhibition, % at 10 µM; hit rate 77% among 1,600;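 active = mean percent inhibition of duplicate wells above the buffer-only control mean plus 3 SD of those controls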;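 also: 0% = buffer only wells and 100% = XE-991 inhibitor control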
An asterisk follows results filed as active. Compounds with a hit are over-represented: about 3.8% of the library has one in this group of screens.

Results for O=C1N[C@H](C(=O)O)CS1 ?
KCNQ1 block: inactive; Kir21 block: 0.07; hERG protect: -3; KCNQ1 pot: inactive; KCNK9 block: inactive

How did COc1ccc(OCc2nn[nH]n2)cc1 do in these assays?
KCNQ1 block: inactive; Kir21 block: 0.45; hERG protect: -11; KCNQ1 pot: inactive; KCNK9 block: inactive; KCNK3 inh: inactive

Results for COc1ccc(N2CCN(C(=O)CSc3nnc4n3C(C)(C)Cc3ccccc3-4)CC2)cc1 ?
KCNQ1 block: inactive; Kir21 block: -0.1; hERG protect: -13; KCNQ1 pot: inactive; KCNK9 block: inactive; KCNK3 inh: inactive

How did COc1ccc(Nc2nc(-c3ccccc3)nc3ccccc23)c(OC)c1 do in these assays?
KCNQ1 block: 11*; Kir21 block: -0.02; hERG protect: -8; KCNQ1 pot: inactive; KCNK9 block: inactive; KCNK3 inh: inactive; KCNQ1 block val: active; CHO Tl flux: 0.41; KCNQ1 ephys val: inactive; KCNQ2 spec: 108%*; KCNQ1 KCNE1 spec: inactive

How did O=C(NCCCc1ccc(F)cc1)C1CCC(=O)N(CCCN2CCCC2=O)C1 (centres undefined) do in these assays?
KCNQ1 block: inactive; Kir21 block: -0.35; hERG protect: -1; KCNQ1 pot: inactive; KCNK9 block: inactive; KCNK3 inh: inactive

Results for COc1ccccc1Nc1cc(C(=O)NCc2cccnc2)c2ccccc2n1 ?
KCNQ1 block: inactive; Kir21 block: 0.23; hERG protect: -7; KCNQ1 pot: inactive; KCNK9 block: inactive; KCNK3 inh: inactive

Results for C#CCn1c(O)c(N=NC(=O)CNC(=O)c2cccnc2)c2ccccc21 ?
KCNQ1 block: inactive; Kir21 block: 1.5; hERG protect: -7; KCNQ1 pot: inactive; KCNK9 block: inactive; KCNK3 inh: inactive

Results for Cc1ccc(NC(=O)C(c2ccc(Cl)cc2Cl)N2CCCC2)cc1 (centres undefined) ?
KCNQ1 block: 8*; Kir21 block: 0.75; hERG protect: -9; KCNQ1 pot: inactive; KCNK9 block: -7.1*; KCNK3 inh: inactive; KCNQ1 block val: 92*; CHO Tl flux: 0.38; KCNQ1 ephys val: active; KCNQ2 spec: inactive; KCNQ1 KCNE1 spec: 152%*

What do the screens show for `Cc1cc(OCC(=O)Nc2ccncc2)cc(C)c1Br`?
KCNQ1 block: 8*; Kir21 block: 1.1; hERG protect: -19; KCNQ1 pot: inactive; KCNK9 block: inactive; KCNK3 inh: inactive; KCNQ1 block val: 131*; CHO Tl flux: 0.48; KCNQ1 ephys val: inactive; KCNQ2 spec: 96%*; KCNQ1 KCNE1 spec: inactive

Results for CC(C)c1cc(=O)n2[nH]c(N)nc2n1 ?
KCNQ1 block: inactive; Kir21 block: 0.59; hERG protect: -3; KCNQ1 pot: inactive; KCNK9 block: inactive; KCNK3 inh: inactive

What do the screens show for `CCOc1ccc(NC(=O)CN(C)C(=O)C2CCN(C(=O)Nc3ccccc3)CC2)cc1OCC`?
KCNK3 inh: inactive

Results for CN(C)CCCN(C(=O)c1ccc2c(c1)CCCC2)c1nc2cc3c(cc2s1)OCO3 ?
KCNQ1 block: 7*; Kir21 block: -2.5; hERG protect: -16; KCNQ1 pot: inactive; KCNK9 block: inactive; KCNK3 inh: inactive; KCNQ1 block val: 48*; CHO Tl flux: 0.46; KCNQ2 spec: 76%*; KCNQ1 KCNE1 spec: 36%*

Results for Cc1ccc2nc(/N=C(\N)NC(=O)NC3CCCCC3)nc(C)c2c1 ?
KCNQ1 block: 7*; Kir21 block: 0.82; hERG protect: -22; KCNQ1 pot: inactive; KCNK9 block: inactive; KCNK3 inh: inactive; KCNQ1 block val: 56*; CHO Tl flux: 0.52; KCNQ2 spec: inactive; KCNQ1 KCNE1 spec: inactive

What do the screens show for `NS(=O)(=O)c1ccc(NC(=O)COC(=O)/C=C/c2ccc([N+](=O)[O-])cc2)cc1`?
KCNQ1 block: inactive; Kir21 block: 1.1; hERG protect: -7; KCNQ1 pot: inactive; KCNK9 block: inactive; KCNK3 inh: inactive

Results for Cc1nc2ccc(NS(=O)(=O)c3ccc4c(c3)OCCO4)cc2s1 ?
KCNQ1 block: 10*; Kir21 block: -1.8; hERG protect: -8; KCNQ1 pot: inactive; KCNK9 block: inactive; KCNK3 inh: inactive; KCNQ1 block val: 98*; CHO Tl flux: 0.49; KCNQ1 ephys val: inactive; KCNQ2 spec: 69%*; KCNQ1 KCNE1 spec: 90%*

How did CCn1nccc1C(=O)Nc1cc(Cl)cc(Cl)c1 do in these assays?
KCNQ1 block: 6*; Kir21 block: 0.51; hERG protect: -10; KCNQ1 pot: inactive; KCNK9 block: -6.7*; KCNK3 inh: inactive; KCNQ1 block val: 31*; CHO Tl flux: 0.55; KCNQ2 spec: inactive; KCNQ1 KCNE1 spec: inactive

Results for CC(=O)Oc1ccc([C@@H]2COc3c(ccc4c3C=CC(C)(C)O4)C2)c(OC(C)=O)c1 ?
KCNQ1 block: 7*; Kir21 block: -0.51; hERG protect: -10; KCNQ1 pot: inactive; KCNK9 block: inactive; KCNK3 inh: inactive; KCNQ1 block val: 136*; CHO Tl flux: 0.42; KCNQ2 spec: 90%*; KCNQ1 KCNE1 spec: 78%*

How did CCc1nc2ccc(C)cc2c(C(=O)NC2CCCCC2C)c1C (centres undefined) do in these assays?
KCNQ1 block: inactive; Kir21 block: -0.63; hERG protect: -10; KCNQ1 pot: inactive; KCNK9 block: inactive; KCNK3 inh: inactive

How did CC(C)Cc1nnc(NC(=O)c2cc(-c3ccccc3)nc3ccccc23)s1 do in these assays?
KCNQ1 block: 6*; Kir21 block: 0.48; hERG protect: -30; KCNQ1 pot: inactive; KCNK9 block: inactive; KCNK3 inh: inactive; KCNQ1 block val: 121*; CHO Tl flux: 0.51; KCNQ2 spec: 80%*; KCNQ1 KCNE1 spec: 143%*

Compound activity deposited in PubChem BioAssay by Johns Hopkins Ion Channel Center.
